An excerpt weighted towards active compounds, which were near 1.8% of everything screened.
bovine MsrA act = activators of bovine methionine sulfoxide reductase A; purified bovine MsrA, absorbance read-out; activation, % at 10.6 µM; 360,000 tested, 0.3% active; AID 602163; in the data active = activation above about 7.5%;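 note: 0% = vehicle and 100% = reference activator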
MsrA inhibitor = bovine MsrA inhibition; purified bovine MsrA, absorbance read-out; inhibition, % at 15.5 µM; 360,000 tested, 0.75% active;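 note: 0% = vehicle wells with enzyme and 100% = reference inhibitor wells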
SKN-1 inh = blocks SKN-1 activity in C. elegans. 360,000 tested, 0.49% active. C. elegans VP596 Pgst-4::GFP/RFP ratio, acrylamide-induced, 24 h. AID 624304. inhibition, % at 21.8 µM;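 active = interference check ratio from 0.5 to 1.5 plus GFP to RFP signal ratio inhibition reaching or exceeding a fixed threshold, cut at about 30% in these data, passing the limit was not always enough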
MIN6 prolif = inducers of beta-cell replication in MIN6 cells. MIN6 cells proliferation, ATPlite luminescence, 48 h; cells starved in 0.2% serum; 100% = growth in 10% serum. proliferation, % at 10 µM. 330,000 tested, 0.29% active. AID 2380;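 active = compounds whose signal lies at least 3.5 SD above the mean of all wells on their plate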;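 note: 0% = DMSO-treated cells in low-serum medium and 100% = 10% serum control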
DAGLB inh = blocks human DAGLB lipase activity; 340,000 tested, 0.059% active; HEK293T DAGLB membrane lysate, EnzChek fluorogenic substrate; AID 504411; inhibition, % at 5.17 µM; Q8NCG7; in the data active = inhibition above about 34%;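 note: 0% = enzyme with vehicle and 100% = wells lacking enzyme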
Target sequence (Q8NCG7 whole entry, looked up): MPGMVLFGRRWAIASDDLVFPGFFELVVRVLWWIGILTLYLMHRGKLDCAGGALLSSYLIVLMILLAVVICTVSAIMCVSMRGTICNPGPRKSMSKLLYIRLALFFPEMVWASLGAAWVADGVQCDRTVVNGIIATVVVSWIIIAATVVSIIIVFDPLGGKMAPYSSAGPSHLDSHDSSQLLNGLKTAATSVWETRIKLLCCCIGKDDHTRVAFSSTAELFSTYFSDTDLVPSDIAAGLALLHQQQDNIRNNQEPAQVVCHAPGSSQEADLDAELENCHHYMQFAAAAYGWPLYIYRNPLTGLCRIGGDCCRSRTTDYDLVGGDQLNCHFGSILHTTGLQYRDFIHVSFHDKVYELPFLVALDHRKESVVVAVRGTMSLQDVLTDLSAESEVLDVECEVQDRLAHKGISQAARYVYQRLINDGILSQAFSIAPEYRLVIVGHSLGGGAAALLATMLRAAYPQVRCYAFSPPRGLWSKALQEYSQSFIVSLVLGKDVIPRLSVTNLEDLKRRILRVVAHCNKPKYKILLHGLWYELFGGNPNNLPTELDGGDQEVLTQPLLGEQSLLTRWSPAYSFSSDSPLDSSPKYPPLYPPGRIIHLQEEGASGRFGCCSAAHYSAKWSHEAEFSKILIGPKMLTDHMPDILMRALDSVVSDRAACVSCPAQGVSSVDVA
MT1-MMP act inh = inhibitors of human MT1-MMP activation; HT1080 RFP-PRO-GFP cells, GFP/RFP ratio fluorescence, overnight; percent of plate control window, DMSO zero; GFP/RFP ratio change, % at 20 µM; 360,000 tested, 0.061% active;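 active = GFP/RFP ratio change of at least 30% with cell ATP level not reduced by more than half and red fluorescence within 50% of control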
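Read-out: GFP/RFP fluorescence ratio; Test system: RFP-PRO-GFP reporter HT1080 cells; Compound dosing: single-point 20 µM compound, 1% DMSO; Times: overnight compound exposure at 37 °C.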
MsrA conf = bovine MsrA inhibition, confirmed; shares compounds with MsrA inhibitor; purified bovine MsrA, absorbance read-out; inhibition, % at 15.5 µM; 2,300 tested, 41% active; AID 651822;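 note: coupled to thioredoxin reductase with NADPH and selenocystamine and DMSO as substrate; 0% = vehicle only and 100% = full effect of reference inhibitor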
Active calls of the source: *; . = not tested or not shown. Cut-off read from the data, not from the text of the source, unless noted: active = inhibition above about 4.5%; inactive = the rest.

SMILES	bovine MsrA act	MsrA inhibitor	SKN-1 inh	MIN6 prolif	DAGLB inh	MT1-MMP act inh	MsrA conf
CC1(C)CCc2cc(-c3ccnc(=S)[nH]3)ccc2O1	0	2	5	-4	-2	3	.
O=[N+]([O-])c1ccc(NN=C(C2CC2)C2CC2)c([N+](=O)[O-])c1	-1	0	3	.	4	12	.
COc1cc(OC)c(/C=N/NC(N)=S)cc1Br	-3	5.3*	2	0	2	5	4
COC(=O)C1=C(NC(=O)c2ccc(C)cc2)CCS1	-2	0	0	0	-5	12	.
CC(C)CCn1c(-c2nonc2N)nc2ccccc21	-10	-1	-9	4	-3	-15	.
CC(C)(C)c1ccc(C(=O)/C=C2\NC(=O)CS2)cc1	-12	5.1*	-19	-4	0	0	4
Cc1ccc(C(=O)N/N=C/c2ccc(N3CCOCC3)cc2)c(C)c1	-2	5.5*	-1	-3	-1	3	4
Cc1ccc(-c2cccc(=O)o2)cc1	.	2	-8	.	.	0	.
CN(CC(=O)Nc1ccc(N2CCOCC2)cc1)C(=O)Cc1ccccc1	-2	5.3*	8	1	-6	1	0
CCn1c(SCC(=O)Nc2nc(C)c(C)s2)nnc1-c1cccnc1	-8	0	10	-2	0	3	.
CCOC(=O)CSc1nc(=O)n2ccc(C)cc2n1	-4	4.7*	9	-2	-1	0	0
O=C(C1CCCCC1)N1C[C@H](O)[C@@H](n2cc(C3CC3)nn2)C[C@@H]1c1ccccc1	-5	1	-3	.	0	0	.
CCOC(=O)C(C(=O)OCC)C(C)(C)/C(C)=N\Nc1ccc([N+](=O)[O-])cc1[N+](=O)[O-]	-3	2	4	-2	1	9	.
COCC(=O)N1C[C@H]2CON(C)[C@H]2C[C@H]1c1ccc(N2CCCCC2)cc1	-2	0	1	.	.	4	.
CCCN=C1N(CC)C[C@@H]2[C@@H]3C(=O)N(C)C(=O)[C@@H]3[C@](CC)(C(=O)OC)N12	-6	1	1	.	-3	1	.
COc1ccc(C(C)=O)cc1CN1C(=O)C(C)ON=C1c1ncccc1C (stereo not drawn)	-6	-1	6	.	.	3	.
O=C(CSc1nnc(CN2CCOCC2)n1-c1ccccc1)N1CCc2ccccc21	1	0	8	3	0	5	.
CCCn1cc(CN2CCC(n3nccc3NC(=O)CCOc3ccccc3)CC2)c(C)n1	-1	-1	12	5	-5	-1	.
O=C(Nc1nnc(-c2ccncc2)o1)c1ccc(Br)s1	-2	5.8*	-4	-5	2	-6	3
N#C/C(=C/Nc1ccccc1)c1ccsc1	-15	4.8*	-6	-3	-2	4	2
COc1ccc(NC(=O)/C=C2\SC(=O)NC2=O)cc1	-5	4.8*	2	0	1	-1	3
COc1ccc(/C=N/Nc2nc(C)nc(N)n2)cc1	-4	4.7*	27	4	0	-1	3
CC(=O)NN1C(=O)c2ccc3c4c(ccc(c24)C1=O)C(=O)N(NC(C)=O)C3=O	-4	29*	-13	-6	0	1	22*
CC(Nc1cc(N2CCN(S(=O)(=O)N(C)C)CC2)ccc1[N+](=O)[O-])c1ccccc1 (stereo not drawn)	-4	8.5*	-3	-1	0	-1	8.0*
CN(C)c1ccc(/C=N/NC(=O)CNC(=O)c2ccncc2)cc1	-7	5.1*	-5	-2	-1	0	5.1*
SMILES	bovine MsrA act	MsrA inhibitor	SKN-1 inh	MIN6 prolif	DAGLB inh	MT1-MMP act inh	MsrA conf
COCC(C)(C)COS(N)(=O)=O	-1	0	-9	-2	-3	-1	.
Cc1c(NC(=O)CSc2ccc(Cl)cc2)c(=O)n(-c2ccccc2)n1C	-3	-1	1	0	-2	0	.
COc1ccc(C(=O)/C=C/Nc2cc(C)on2)cc1	-5	6.6*	7	-4	-4	1	6.2*
c1ccc(-c2cncnc2)nc1	-3	0	10	-2	-7	3	.
CCOC(=O)C(=CNc1ccc(C#N)cc1)C(=O)OCC	-8	7.1*	-17	-2	1	0	5.5*
CCN(CC)c1ccc(/C=N/NC(=O)c2cccc(N3CCCC3=O)c2)cc1	-4	2	8	0	7	4	.
O[C@@H](Cc1ccccc1)[C@@H](/C=C/c1ccccc1)NCCc1ccccc1	.	0	.	.	.	.	.
C=CCN1C(=O)c2ccc(C(=O)N3CCN(S(=O)(=O)c4cc(C)ccc4C)CC3)cc2C1=O	-8	1	-1	-1	1	-2	.
O=C(N/N=C\C=C\c1ccc2c(c1)OCO2)c1cccnc1	-15	8.0*	6	-1	-1	-2	5.7*
O=C(c1coc(=O)c(Br)c1)N1CCC(C(O)(c2ccccc2)c2ccccc2)CC1	4	3	-15	-6	2	-15	.
O=C1c2ccccc2C(=O)c2c1ncn2-c1ccccc1	6	0	10	0	4	-4	.
COc1ccc2c(c1)[C@@]1(OCCC=C[C@H]1C)C(=O)N2C/C=C(\C)CCC=C(C)C	.	0	.	.	.	.	.
Cc1nc(C)c(C(=O)N/N=C/c2cn(C)c3ccccc23)s1	-2	5.1*	5	-1	3	6	3
Cc1c(CN2CCN(c3ncc(Cc4ccccc4)cn3)CC2)c(=O)n(-c2ccccc2)n1C	.	-1	.	.	.	.	.
CCn1cc(C(=O)NCCCN(CC(C)C)CC(C)C)c(=O)c2cc(S(=O)(=O)N(C)C3CCCCC3)ccc21	-1	1	1	-5	1	1	.
CCCCS(=O)(=O)N1CCCc2nc(-c3ccc(OC)cc3)ccc21	.	0	.	.	.	.	.
COC(=O)[C@]12C[C@H](CC(=O)N3CCC(c4ccccc4)CC3)C(=O)N(Cc3ccccc3)C1=C[C@H](C(C)C)O[C@@H]2C1CC1	.	1	.	.	.	.	.
O=C(N/N=C/c1cccs1)c1ccccn1	-5	4	7	-2	3	4	.
CCOC(=O)c1cnc(SC)nc1Sc1ccccc1Cl	-5	8.2*	12	-3	-10	-4	3
CC(=O)C1=C(O)C(=O)N(Cc2cccnc2)C1c1ccccc1 (stereo not drawn)	-7	6.4*	14	-2	0	2	2
O=Cc1coc([B-](F)(F)F)c1	.	0	.	.	.	.	.

Source: PubChem
